Data taken from ChEMBL document CHEMBL3091364, “Benzyloxybenzylammonium chlorides: Simple amine salts that display anticonvulsant activity” (Bioorg Med Chem, 2013).
Active and inactive are the calls of the source. The calls are words filed in the database; no cut-off is given here.

Experiments:
Mus musculus [1] = test: Anticonvulsant activity in corneally kindled mouse assessed as protection against seizure at 78 mg/kg, ip; type: functional, organism-based; design: dose 78 mg/kg
Method in brief: (§1)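 Corneally kindled mouse seizure model with ip dosing. Protection was scored in 4 animals, and the average seizure score was recorded.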

Mus musculus [2] = test: Anticonvulsant activity in albino CF-1 mouse assessed as protection against maximal electroshock-induced seizures at 100 mg/kg, ip; type: functional, organism-based; design: dose 100 mg/kg
Method in brief: (§2)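 Screened under the NINDS ASP in male albino Carworth Farms No. 1 mice (ip) or male albino Sprague-Dawley rats (ip or po), using MES, 6 Hz (32 mA) and subcutaneous pentylenetetrazol seizure tests. Initial qualitative tests used preset doses (e.g., 30, 50, 100 mg/kg). ED50 values with 95% confidence intervals came from dose–response data collected at the time of peak effect.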

Mus musculus [3] = test: Anticonvulsant activity in corneally kindled mouse assessed as protection against seizure at 28 mg/kg, ip; type: functional, organism-based; design: dose 28 mg/kg; method in brief: as §1
Rattus norvegicus [4] = test: Anticonvulsant activity in ip dosed albino Sprague-Dawley rat assessed as protection against maximal electroshock-induced seizures measured at 0.25 to 0.5 hrs; type: functional; method in brief: as §2
Mus musculus [5] = test: Anticonvulsant activity in ip dosed albino CF-1 mouse assessed as protection against 6 Hz psychomotor seizure measured at 1 hr; type: functional; conditions: albino CF-1, ip; method in brief: as §2
Rattus norvegicus [6] = species on record: Rattus norvegicus; test: Inhibition of Na+ channel in rat embryonic cortical neurons assessed as frequency-dependent decrease in current amplitude at 10 uM at -80 mV holding potential by whole-cell voltage clamp assay
Rattus norvegicus [7] = species on record: Rattus norvegicus; test: Inhibition of Na+ channel in rat embryonic cortical neurons assessed as hyperpolarizing shift of current at 10 uM by whole-cell voltage clamp assay
Rattus norvegicus [8] = species on record: Rattus norvegicus; test: Induction of voltage-dependent Na+ channel activation in rat embryonic cortical neurons at 10 uM by whole-cell voltage clamp assay (reference value: - 39 +/- 7.8 mV)
Rattus norvegicus [9] = species on record: Rattus norvegicus; test: Induction of voltage-dependent Na+ channel fast inactivation in rat embryonic cortical neurons at 10 uM by whole-cell voltage clamp assay (reference value: - 51.1 +/- 1.4 mV)
Rattus norvegicus [10] = species on record: Rattus norvegicus; test: Activity at Na+ channel in rat embryonic cortical neurons assessed as effect on total macroscopic sodium current at 10 uM by whole-cell voltage clamp assay
[11] = Cytotoxicity against rat embryonic cortical neurons assessed as loss of membrane integrity at 20 uM; conditions: cortical neurone
Mus musculus [12] = test: Anticonvulsant activity in corneally kindled mouse assessed as protection against seizure at 20 mg/kg, ip; type: functional, organism-based; design: dose 20 mg/kg; method in brief: as §1
Rattus norvegicus [13] = test: Anticonvulsant activity in ip dosed albino Sprague-Dawley rat assessed as protection against maximal electroshock-induced seizures measured at 0.5 hrs; type: functional; method in brief: as §2

With `Cl.NCc1ccc(OCc2cccc(Cl)c2)cc1` the Activity (Mus musculus [1]) was “Active”.

With `Cl.NCc1ccc(OCc2cccc(F)c2)cc1` the Activity (Mus musculus [2]) was “Active”.

In the case of `Cl.NCc1ccc(OCc2cccc(OC(F)(F)F)c2)cc1`, the Activity (Mus musculus [3]) is reported as “Active”, the ED50 (Rattus norvegicus [4]) is reported as < 30 mg/kg and the ED50 (Mus musculus [5]) is reported as 50 mg/kg.

With `Cl.NCc1ccc(OCc2ccccc2OC(F)(F)F)cc1` the inhibition (Rattus norvegicus [6]) was “inactive”, the Activity (Rattus norvegicus [7]) was 15.3 mV and the V1/2 (Rattus norvegicus [8]) was -35.3 mV. The V1/2 (Rattus norvegicus [9]) was -66.4 mV, the Activity (Rattus norvegicus [10]) was “inactive” and the Activity [11] was “Toxic”. For the same compound, the Activity (Mus musculus [12]) was “Active” and the ED50 (Rattus norvegicus [13]) was 18 mg/kg.
